According to ChEMBL document CHEMBL3600383, “A new polyoxygenated cyclohexene and a new megastigmane glycoside from Uvaria grandiflora” (Bioorg Med Chem Lett, 2015):

Columns and labels:
Type in all cases: functional, cell-based
[1] = tested on: MDA-MB-231; experiment: Cytotoxic activity against human MDA-MB-231 cells assessed as inhibition of cell growth incubated for 48 hrs by SRB method; settings: MDA-MB-231, 48 h
Summary of the method: (§1)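 Sulforhodamine B growth-inhibition assay run as part of a panel of nine human cancer cell lines. Potency is reported as IC50 in µM.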

[2] = tested on: HepG2; experiment: Cytotoxic activity against human HepG2 cells assessed as inhibition of cell growth incubated for 48 hrs by SRB method; settings: HepG2, 48 h; summary of the method: as §1
[3] = tested on: SW480; experiment: Cytotoxic activity against human SW480 cells assessed as inhibition of cell growth incubated for 48 hrs by SRB method; settings: SW480, 48 h; summary of the method: as §1
[4] = Cytotoxic activity against human MKN7 cells assessed as inhibition of cell growth incubated for 48 hrs by SRB method; settings: MKN-7, 48 h; summary of the method: as §1
[5] = tested on: LNCaP; experiment: Cytotoxic activity against human LNCAP cells assessed as inhibition of cell growth incubated for 48 hrs by SRB method; summary of the method: as §1
[6] = tested on: HL-60; experiment: Cytotoxic activity against human HL60 cells assessed as inhibition of cell growth incubated for 48 hrs by SRB method; settings: HL-60, 48 h; summary of the method: as §1
[7] = tested on: KB; experiment: Cytotoxic activity against human KB cells assessed as inhibition of cell growth incubated for 48 hrs by SRB method; summary of the method: as §1
[8] = tested on: Lu1; experiment: Cytotoxic activity against human Lu1 cells assessed as inhibition of cell growth incubated for 48 hrs by SRB method; settings: Lu1, 48 h; summary of the method: as §1
[9] = tested on: SK-MEL-2; experiment: Cytotoxic activity against human SK-MEL-2 cells assessed as inhibition of cell growth incubated for 48 hrs by SRB method; settings: SK-MEL-2, 48 h
Summary of the method: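 Sulforhodamine B growth-inhibition assay, run in parallel across a panel of nine human cancer cell lines. Potency is reported as IC50 in µM.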

C[C@@H]1O[C@@H](O[C@H]2[C@H](O[C@H]3CO[C@@H](O[C@H]4CC[C@]5(C)[C@H]6CC[C@]78OC[C@@]9(CC[C@](C)(C=O)C[C@H]97)[C@H](O)C[C@@]8(C)[C@]6(C)CC[C@H]5C4(C)C)[C@H](O[C@@H]4O[C@H](CO)[C@@H](O)[C@H](O)[C@H]4O)[C@H]3O)O[C@H](CO)[C@@H](O)[C@@H]2O)[C@H](O)[C@H](O)[C@H]1O [ARDISIACRISPIN B]
IC50 [1]: 11.8 µM | IC50 [2]: 1.53 µM | IC50 [3]: 1.24 µM | IC50 [4]: 1.27 µM | IC50 [5]: 9.7 µM | IC50 [6]: 22.6 µM | IC50 [7]: 1.6 µM | IC50 [8]: 1.41 µM

Cc1c2ccncc2c(C)c2c1[nH]c1ccccc12 [ELLIPTECINE]
IC50 [1]: 3.21 µM | IC50 [2]: 3.5 µM | IC50 [3]: 3.17 µM | IC50 [9]: 1.14 µM | IC50 [4]: 3.82 µM | IC50 [5]: 3.21 µM | IC50 [6]: 2.93 µM | IC50 [7]: 3.98 µM | IC50 [8]: 2.72 µM

O=C(OC[C@@]1(O)C(=O)C=C[C@@H](O)[C@@H]1O)c1ccccc1
IC50 [1]: 64.1 µM | IC50 [2]: 13.1 µM | IC50 [3]: 11.3 µM | IC50 [9]: 3.63 µM | IC50 [4]: 8.63 µM | IC50 [5]: 45.4 µM | IC50 [6]: 6.22 µM | IC50 [7]: 13.3 µM | IC50 [8]: 4.68 µM
